# The list is not random: actives were taken first. Their share in the collection is about 4.1%.
# Apaf1 inhib = blocks human Apaf-1 apoptosome activity. reconstituted apoptosome caspase-3 activity, DEVD-Rh110 fluorescence. inhibition, % at 20 µM. 330,000 compounds, 0.71% hits; active means inhibition of at least 40% at 20 µM;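 further: plate controls were DMSO wells for no effect and DEVD-CHO caspase inhibitor wells for full effect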
#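 Material: reconstituted apoptosome with Apaf-1, cytochrome c, caspase-9, procaspase-3, dATP. Technique: Rh110 fluorescence intensity. Buffer or medium: pH 7.5 Hepes buffer with CHAPS, BSA, DTT. Times: 30 min plus 50 min, RT.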
# UPR XBP1 act = activators of adaptive arm of unfolded protein response (XBP1); CHO-XBP1 luciferase reporter, IRE1-XBP1 UPR activation, luminescence; percent of tunicamycin response, DMSO as zero; activation, % at 20 µM; 330,000 compounds, 0.33% hits; AID 463104;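 active means versus positive control, 20 µM dose yields 30% or more activation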;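 further: 100% = tunicamycin at 10 µg/mL and 0% = DMSO only wells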
#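 assay system = CHO-XBP1 luciferase reporter cells | amount = 1000 cells/well | buffer or medium = F12 plus 10% FBS | compound dosing = single point, 20 µM final compound, 1% DMSO | incubation = 16-18 h cell attachment at 37 °C, then 6 h compound exposure | detection = Steady-Glo luminescence read | controls = tunicamycin 10 µg/mL and vehicle-only wells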
# UBC13 inh = inhibitors of human UBC13 polyubiquitin chain formation; P61088; TR-FRET; inhibition, % at 20 µM; 330,000 compounds, 0.47% hits; AID 485273; in the data active means inhibition above about 45%, passing the limit was not always enough
# Mdm2-MdmX inh = human Mdm2/MdmX binding inhibition; O15151+Q00987; SaOS-2 split-luciferase Mdm2/MdmX complementation, luminescence; inhibition, % at 8 µM; 330,000 compounds, 3% hits;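 active means inhibition of at least 50% at 8 µM in the primary screen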
# UPR CHOP act = apoptotic UPR (CHOP) activation; CHO-CHOP luciferase reporter, luminescence; percent of tunicamycin response over DMSO baseline; activation, % at 10 µM; 330,000 compounds, 0.34% hits; AID 449763;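 active means at 10 µM dose, activation of 40% or more, normalized to positive control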;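 further: 100% = tunicamycin at 10 µg/mL and 0% = DMSO alone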
#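 Assay system: CHO-CHOP cells, stable luciferase reporter of PERK-eIF2a-CHOP signalling / Buffer or medium: F12 plus 10% serum / Compound dosing: one dose, 10 µM in 0.5% DMSO / Times: 6 h compound treatment, 37 °C / Technique: luciferase luminescence / Read-out: % reporter activation, DMSO baseline versus tunicamycin full activation / Benchmarks: tunicamycin and DMSO controls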
# Mdm2 MdmX conf = confirmation of human Mdm2/MdmX interaction inhibitors; inhibition, % at 8 µM; 10,000 compounds, 55% hits; shares compounds with Mdm2-MdmX inh; Mdm2-MdmX binding, luminescent assay; AID 489028; in the data active means inhibition above about 40%
# Full FLuc ctr = inhibits full-length luciferase, flagging false Mdm2/MdmX hits | shares compounds with Mdm2-MdmX inh | SaOS-2 full-length luciferase counterscreen, luminescence | inhibition, % at 8 µM | 6,200 compounds, 77% hits;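 active means mean inhibition at 8 µM reaching about 37%, which flags the compound as non-specific, limit read from the data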;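 further: p53-null SaOS-2 cells with luciferase driven by a doxycycline-inducible promoter; compound on cells about two nights before reading with doxycycline added after day one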
# * = called active by the depositor; . = no result given.
SMILES,Apaf1 inhib,UPR XBP1 act,UBC13 inh,Mdm2-MdmX inh,UPR CHOP act,Mdm2 MdmX conf,others
COc1ccc(C(=O)Oc2cccc3cccnc23)cc1[N+](=O)[O-],2,5,-4,-25,-1,.,
O=[N+]([O-])c1ccc(O)c(/C=N/Nc2nc3ccccc3[nH]2)c1,-7,4,-87,89*,5,52*,Full FLuc ctr=48*
COC(=O)[C@]1(CC(C)C)N[C@H](c2ccc(-c3ccc(Cl)c(Cl)c3)cc2)[C@@H]2C(=O)N(C)C(=O)[C@@H]21,20,-3,3,57*,0,28,
CCOC(=O)c1c(NC(=O)c2ccccc2Cl)sc2c1CCc1ccccc1-2,6,0,23,17,1,.,
O=C(c1ccc(Cl)c([N+](=O)[O-])c1)N1CCN(c2ccccn2)CC1,6,0,3,5,-3,.,
CCN(CCO)Cc1csc2ccc(C(C)(C)C)cc12,2,-3,12,-4,-1,.,
CCN(CC(=O)NCc1ccc(Cl)cc1)C(=O)C1CCN(S(=O)(=O)c2ccc(OC)c(OC)c2)CC1,28,-3,11,19,-1,.,
COc1ccc(/C=N/NC(=O)c2cccnc2)cc1COc1ccc(NC(C)=O)cc1,-2,-2,-5,52*,-1,26,
CC1CCC(=C(C#N)c2nc(-c3cc4ccccc4oc3=O)cs2)CC1 (configuration not stated),17,2,0,-1,6,.,
Cc1ccc(C(CC(=O)NCCCN(C)C)c2ccc(OC(C)C)cc2)cc1 (configuration not stated),-6,-5,17,-2,-3,.,
CC(C)CCNC(=O)C(c1ccc(O)cc1)N(C(=O)C1COc2ccccc2O1)c1cccc(O)c1 (configuration not stated),8,-5,5,-22,0,.,
CCc1ccc(/C=N/NC(=O)c2cc(-c3cccc([N+](=O)[O-])c3)n[nH]2)cc1,-9,-2,-6,62*,-2,62*,Full FLuc ctr=70*
COc1ccc(CCNC(=O)CNS(=O)(=O)c2ccc(F)c(Cl)c2)cc1OC,7,0,-19,1,-1,.,
COc1cccc(CC(=O)n2nc(N)c3cc4ccc(OC)cc4nc32)c1,-4,0,15,64*,1,-8,
CN(C)S(=O)(=O)c1cccc(C(=O)Nc2ccc(C(=O)Nc3cccc(S(N)(=O)=O)c3)cc2)c1,-8,-4,12,41,1,.,
Cc1ccc2nc(-c3ccc4c(c3)OCCO4)cn2c1,-11,-8,6,94*,-10,98*,Full FLuc ctr=55*
O=C(CCl)N1N=C(c2ccco2)CC1c1ccco1 (configuration not stated),3,1,6,97*,9,49*,Full FLuc ctr=31
COc1ccccc1C(CNC(=O)C(CCSC)NS(=O)(=O)c1ccccc1F)N1CCCC1 (configuration not stated),0,-3,6,40,-1,.,
COc1ccc(OCC(O)Cn2c(=N)n(Cc3ccccc3)c3ccccc32)cc1 (configuration not stated),27,1,19,54*,0,43*,Full FLuc ctr=65*
C#CCOCCOCCOCCNc1nc(N2CCN(C(=O)CCCCCCCCCCNC(=O)[C@@H](CCSC)n3cc(CCO)nn3)CC2)nc(N2CCN(C(=O)CCCCCCCCCCNC(=O)[C@H]([C@@H](C)CC)n3cc(CCCCCN)nn3)CC2)n1,51*,4,116*,92*,1,31,
CCOC(=O)C1CCN(C(=O)C2CCCN(S(=O)(=O)c3ccc(OCC)c(Cl)c3)C2)CC1 (configuration not stated),34,-3,-10,8,1,.,
CN(C)c1nc(N/N=C\c2ccc(Cl)c([N+](=O)[O-])c2)nc(Nc2ccc(F)cc2)n1,2,18,-5,72*,10,14,
Cn1c(CSCc2ccc(Cl)c(Cl)c2)n[nH]c1=S,9,-1,-3,-7,1,.,
Cc1nc(Nc2nc3ccccc3o2)nc(C)c1C(=O)Nc1ccc(F)cc1,-3,0,16,-3,1,.,
COc1cc(CNCCc2c[nH]c3ccccc23)cc(Cl)c1OCC(N)=O,-5,-2,21,9,0,.,
SMILES,Apaf1 inhib,UPR XBP1 act,UBC13 inh,Mdm2-MdmX inh,UPR CHOP act,Mdm2 MdmX conf,others
Cc1cccc(Nc2nc(N)c([N+](=O)[O-])c(NCc3ccccc3)n2)c1,26,3,-1,52*,2,33,
O=C(N/N=C/c1ccc([N+](=O)[O-])s1)c1ccccc1,8,9,-44,37,1,.,
Cc1cc(C)c(NC(=O)Cn2nnc(C(=O)NCc3cccs3)c2N)c(C)c1,8,-3,-12,46,0,.,
S=c1[nH]nc(-c2ccco2)n1/N=C/C(Cl)=C/c1ccccc1,8,10,-1,62*,8,-39,
COC(=O)c1ccc(C)c(NS(=O)(=O)c2ccc(OC)cc2)c1,-4,10,4,70*,-2,60*,Full FLuc ctr=100*
COc1ccc(Nc2nc(-c3cccs3)nc3ccccc23)cc1S(=O)(=O)N1CCOCC1,-7,25,24,85*,4,82*,Full FLuc ctr=57*
O=C(CN(Cc1ccco1)C(=O)c1ccccc1)Nc1ccc(Cl)c(Cl)c1,10,0,5,15,4,.,
O=C(NNC(=O)C1CC1)c1ccc(F)cc1F,10,0,-6,11,0,.,
COc1ccc(S(=O)(=O)N2c3ccccc3OCC2C(C)(C)C)cc1 (configuration not stated),13,-2,-4,58*,0,47*,Full FLuc ctr=45*
Cc1cc(OCC(=O)Nc2ccc(CN3CCOCC3)cc2)c2c(C)cc(=O)oc2c1,-3,-2,3,33,-1,.,
O=C1/C(=C/c2ccccc2F)SC(=S)N1CC(=O)N1CCCCC1c1cccnc1 (configuration not stated),19,-8,-16,79*,0,41*,Full FLuc ctr=20
COC(=O)c1ccc(OCC2c3cc(OC)c(OC)cc3CCN2C(=O)c2ccco2)cc1 (configuration not stated),23,0,-22,53*,0,43*,Full FLuc ctr=71*
COc1cc2cc(CCCOC(=O)CCCC(=O)O)oc(=O)c2cc1OC,1,-1,-13,15,0,.,
